Measurements taken from ChEMBL document CHEMBL2331551, “TOPS-MODE model of multiplexing neuroprotective effects of drugs and experimental-theoretic study of new 1,3-rasagiline derivatives potentially useful in neurodegenerative diseases” (2013).

Experiments:
Type in all cases: functional, Neuron
[1] = Neuroprotection in Sprague-Dawley rat embryonic motor cortex neurons assessed as protection against 100 uM H2O2-induced neuronal death at 5 uM by MTT method
How it was run: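 Primary neurons cultured from embryonic day-19 Sprague-Dawley rat motor cortex. Cells were exposed to compound in the presence of H2O2 as the neurotoxic insult. Viability was read as MTT reduction, which reflects mitochondrial integrity and function and indicates the number of viable cells. Protection is given as mean ± SEM of at least three independent experiments.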

[2] = Neuroprotection in Sprague-Dawley rat embryonic motor cortex neurons assessed as protection against 100 uM glutamate-induced excitotoxicity at 5 uM by MTT method
How it was run: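 Primary cultures of motor cortex neurons from 19-day Sprague-Dawley rat embryos, challenged with glutamate as neurotoxic agent alongside the compound. Cell viability read by MTT reduction, taken as mitochondrial integrity and functional activity, reflecting the number of viable cells. Neuroprotection (NP) reported in %, as mean ± SEM from at least three independent experiments.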

[3] = Neuroprotection in Sprague-Dawley rat embryonic motor cortex neurons at 5 uM by MTT method
How it was run: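 Cultured neurons from embryonic day-19 Sprague-Dawley rat motor cortex, with compound alone and no neurotoxic agent added. Viability measured by MTT reduction, read as mitochondrial functional activity and number of cells present in culture. Neuroprotection expressed as % (NP), mean ± SEM of at least three independent experiments.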

## C#CCN(CC#C)[C@@H]1C[C@@H](O)c2ccccc21
[1]
  Activity: 19.6%
[2]
  Activity: -0.5%
[3]
  Activity: -1%

## C#CCN(CC#C)[C@@H]1C[C@@H](OC(C)=O)c2ccccc21
[1]
  Activity: 12.3%
[2]
  Activity: -0.5%
[3]
  Activity: 0%

## C#CCN(CC#C)[C@@H]1C[C@@H](OC(=O)c2ccccc2)c2ccccc21
[1]
  Activity: -5.8%
[2]
  Activity: -1.3%
[3]
  Activity: 6.9%

## C#CCN[C@@H]1C[C@@H](O)c2ccccc21
[1]
  Activity: 14.5%
[2]
  Activity: 15.2%
[3]
  Activity: 23.4%

## C#CCN(CC#C)[C@@H]1C[C@H](OC(C)=O)c2ccccc21
[1]
  Activity: 18.2%
[2]
  Activity: -1.5%
[3]
  Activity: 0%

## C#CCN(CC#C)[C@@H]1C[C@H](O)c2ccccc21
[1]
  Activity: 17.8%
[2]
  Activity: 0%
[3]
  Activity: -5%

## C#CCN(CC#C)[C@@H]1C[C@H](OC(=O)c2ccccc2)c2ccccc21
[1]
  Activity: 16.4%
[2]
  Activity: 1.6%
[3]
  Activity: -5.1%

## C#CCN[C@@H]1C[C@H](O)c2ccccc21
[1]
  Activity: 46.2%
[2]
  Activity: 0%
[3]
  Activity: 0%
